Measurements taken from article PMC2200097 (The Journal of Cell Biology, 1993).
Each block holds one molecule with its values, some of them ahead of it.

Key:
[1] = target: peptide 300 (GGWSHW) (human)
[2] = target: peptide 300 (GGWSHW) (human); experiment: radioligand binding
[3] = test system: melanoma cells; details: murine lung colonization assay; ref Tuszynski et al., 1992; cited from earlier work
[4] = target: human plasma fibronectin (Homo sapiens, UniProt P02751); experiment: Direct binding of [125I]fibronectin to immobilized peptides; details: solid phase assay, labeled fibronectin
[5] = target: fibronectin (Homo sapiens, UniProt P02751); type: binding; details: for IC50 for competition of [125I]fibronectin binding to peptide GGWSHW: irrelevant proteins as inhibitors; for Inhibition of fibronectin binding to immobilized peptide GGWSHW, in words: soluble peptide or protein as inhibitor
How it was run: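 Wells were incubated 2 h at 25°C with [¹²⁵I]human plasma fibronectin (0.2 μg/ml final per methods; 0.5 μg/ml per legends) plus serial dilutions of soluble inhibitors. Wells were washed three times with DPBS, cut out and counted. Duplicates; percent of specific binding without inhibitor.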

[6] = target: peptide GGWSHW (Homo sapiens, UniProt P07996); type: binding; details: detection with antibody 191; wells coated with 50 μg/ml GGWSHW
How it was run: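 Peptide GGWSHW (50 μg/ml) was coated on microtiter wells and blocked with 1% BSA. Wells were incubated with graded concentrations of unlabeled intact fibronectin, the 30-kD proteolytic gelatin-binding domain or the 120-kD proteolytic cell-binding fragment. After washing, bound protein was detected sequentially with 5 μg/ml monoclonal antibody 191 and ¹²⁵I-goat anti-IgG, then counted. Values are mean ± SD of duplicates.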

[7] = target: human plasma fibronectin (human); experiment: radioligand binding

Sequence of fibronectin (P02751 306-608 limits assumed): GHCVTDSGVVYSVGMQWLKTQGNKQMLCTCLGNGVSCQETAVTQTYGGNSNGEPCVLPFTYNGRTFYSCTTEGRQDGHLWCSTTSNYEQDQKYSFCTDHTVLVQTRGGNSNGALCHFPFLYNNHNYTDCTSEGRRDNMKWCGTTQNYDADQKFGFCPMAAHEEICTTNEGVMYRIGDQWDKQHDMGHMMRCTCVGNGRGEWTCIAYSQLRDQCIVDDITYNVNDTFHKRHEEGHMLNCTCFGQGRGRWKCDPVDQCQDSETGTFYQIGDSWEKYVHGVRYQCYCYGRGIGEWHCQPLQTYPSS
Sequence of human plasma fibronectin (P02751 306-608 limits assumed): as above

half saturation [1]: 15 µg/mL
Molecule: 30-kD proteolytic gelatin-binding domain of fibronectin (domain or fragment)

Fibronectin binding to immobilized peptide, in words [4]: inactive
Molecule: DGWSPW (DGWCSPW) [compound 317]

IC50 for competition of [125I]fibronectin binding to peptide GGWSHW [5]: > 200 µg/mL
Molecule: fetuin: irrelevant control protein [reference compound]

IC50 for competition of [125I]fibronectin binding to peptide GGWSHW [5]: > 200 µg/mL
Molecule: transferrin: irrelevant control protein [reference compound]

IC50 [7]: > 300 µM
Molecule: GGWSHWSPWSS [peptide 256 (…)]

IC50 for competition of [125I]fibronectin binding to peptide GGWSHW [5]: > 200 µg/mL
B1: ovalbumin: irrelevant control protein (protein)
chain: MGSIGAASMEFCFDVFKELKVHHANENIFYCPIAIMSALAMVYLGAKDSTRTQINKVVRFDKLPGFGDSIEAQCGTSVNVHSSLRDILNQITKPNDVYSFSLASRLYAEERYPILPEYLQCVKELYRGGLEPINFQTAADQARELINSWVESQTNGIIRNVLQPSSVDSQTAMVLVNAIVFKGLWEKAFKDEDTQAMPFRVTEQESKPVQMMYQIGLFRVASMASEKMKILELPFASGTMSMLVLLPDEVSGLEQLESIINFEKLTEWTSSNVMEERKIKVYLPRMKMEEKYNLTSVLMAMGITDVFSSSANLSGISSAESLKISQAVHAAHAEINEAGREVVGSAEAGVDAASVSEEFRADHPFLFCIKHIATNAVLFFGRCVSP

More lines, now with the values behind:

Molecule: 40-kD recombinant fragment of fibronectin with the same amino terminus as the 28-kD fragment (domain or fragment)
fold less active as inhibitor than the 33-kD fragment [2]: 10 fold

Molecule: CSTSCG
Inhibition of metastasis of melanoma cells, in words [3]: inhibit

Molecule: CSVTCG
Inhibition of metastasis of melanoma cells, in words [3]: inhibit

Molecule: GGWGPW [compound 318]
Fibronectin binding to immobilized peptide, in words [4]: inactive

Molecule: fibronectin
Inhibition of fibronectin binding to immobilized peptide GGWSHW, in words [5]: competed
Half saturation of binding to immobilized peptide GGWSHW [6]: 0.7 µg/mL

Molecule: peptide 340 (AAWSHW)
IC50 [7]: > 300 µM

Molecule: thrombospondin: human platelet thrombospondin, extracellular matrix glycoprotein
Inhibition of fibronectin binding to immobilized peptide GGWSHW, in words [5]: competed
